Test results: publication PMC10650344 (RSC Medicinal Chemistry, 2023)
Values after ≈ are worked out from the molar mass of the structure shown.

What was measured:
[1] = Experimental water solubility by HPLC; assay type: physicochemical
[2] = log P by shake-flask method; assay type: physicochemical; settings: n-octanol/phosphate buffer solution (PBS), pH 7.4
Outline: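 Shake-flask partition. About 5 mg of test compound dissolved in 1 mL n-octanol and mixed with an equal volume of PBS, pH 7.4. Mixture inverted 200 times over 5 min, then left 30 min to separate. Each phase assayed by HPLC (C18, 250 × 4.6 mm, isocratic H₂O/ACN + 0.1% TFA, 1 mL min⁻¹). log P taken from the concentration ratio of unionized compound between the phases.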

Aβ1–42 aggregation = assay type: cell-based, human; settings: Congo red staining, experimental AD model
Outline: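 Differentiated SH-SY5Y cells (retinoic acid, then BDNF) given 20 μM pre-fibrillised Aβ1–42 with test compound. Cells then fixed with 4% paraformaldehyde in PBS at 4 °C for 30 min and PBS-washed. Congo red (1 μM) added for 1 h in the dark, followed by three PBS washes. Bound dye extracted with DMSO, with absorbance read at 497 nm.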

[3] = tested on: differentiated SHSY-5Y cell cultures; assay type: cell-based, human; settings: compound 50 μg mL^−1, Aβ1–42 20 μM, 24 h
Outline: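 AD model: SH-SY5Y cells differentiated with retinoic acid then BDNF, then exposed to 20 μM Aβ1–42 (fibrillised 24 h in medium). 10⁵ cells seeded; Aβ1–42 with or without test compound (25 or 50 μg mL⁻¹) for 24 h. Cells trypsinised 3 min at 37 °C, spun 500 × g 5 min, stained in binding buffer with Annexin V-FITC and propidium iodide 5 min at room temperature, then analysed by flow cytometry.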

[4] = tested on: differentiated SHSY-5Y cells; assay: Genotoxicity analysis by Hoechst 33258 fluorescent nuclear staining; assay type: cell-based, human; settings: for genotoxic properties on the differentiated SHSY-5Y cells: 100 μg mL^−1; for Mean NA/1000 cells ± SD: 100 μg mL^−1, 24 h, nuclear abnormalities
Outline: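 SH-SY5Y differentiated with 10 μM retinoic acid for 8 days (medium refreshed every 2 days), then 25 nM BDNF for 5 days. Test compound applied for 24 h. Cells washed in PBS, fixed in 4% paraformaldehyde at 4 °C for 30 min, then stained with Hoechst 33258 (1 mM) for 5 min at room temperature. Micronuclei, lobbed and notched nuclei scored by fluorescence microscopy in 1000 cells per treatment, in triplicate.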

[5] = tested on: differentiated SHSY-5Y cells; assay: MTT cell viability; assay type: cell-based, human; settings: 12.5–100 μg mL^−1, 24 h
Outline: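 Neuron-like cultures made by differentiating SH-SY5Y with 10 μM retinoic acid for 8 days, then 25 nM BDNF for 5 days. Cells incubated 24 h with test compound at 12.5–100 μg mL⁻¹. Controls: untreated cells, and cells given 1.0% Triton X-100. MTT (5 mg mL⁻¹ solution) added for 3 h at 37 °C, formazan dissolved in DMSO, absorbance read at 570 nm. Three independent experiments, mean ± SD.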

Compound	solubility [1] [µg/mL]	logP [2]	preventive activity against Aβ1–42 aggregation (Aβ1–42 aggregation)	reduction of the apoptotic cell death ratio [3] [%]	genotoxic properties on the differentiated SHSY-5Y cells [4]	Mean NA/1000 cells ± SD [4] [NA/1000 cells]	cytotoxic effect on the differentiated SHSY-5Y cells (MTT cell viability) [5]
COc1ccc(/C=C/c2nc(-c3ccc(OC)cc3)cs2)cc1 [6i, (E)-4-(4-Methoxyphenyl)-2-(4-methoxystyryl)thiazole]	0.0719 (≈ 0.222 µM)	4.18	over 80%	30	did not enhance the genotoxic properties	0.017	no cytotoxic effect
Brc1ccc(-c2csc(/C=C/c3ccccc3)n2)cc1 [6e, (E)-4-(4-Bromophenyl)-2-styrylthiazole]	0.0175 (≈ 0.0511 µM)	4.87			did not enhance the genotoxic properties	0.017	no cytotoxic effect
